Experimental findings from ChEMBL document CHEMBL1122226, “6-Aryl-4,5-dihydro-3(2H)-pyridazinones. A new class of compounds with platelet aggregation inhibiting and hypotensive activities” (J Med Chem, 1983) are described below.

A word on the EC50: it is the concentration at which the effect is half-maximal.

≈ marks a conversion by molar mass, not a printed value.

The species entered for assay [1] is Homo sapiens. The experiment in a line: In vitro inhibition of ADP-induced human platelet aggregation. The following applies: Homo sapiens; read-out: EC50. Format: functional. The method, boiled down: (§1)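 Human venous blood citrated with 10% v/v sodium citrate (3.8%); platelet-rich plasma spun at 300g, 10 min, 4 °C, used within 2 h. Compound in Me2SO (1% final) preincubated 10 min at room temperature; aggregation triggered by collagen 0.02 mg/mL final or ADP 0.85 μg/mL final; maximum rate read in Born aggregometer. EC50 from log dose–effect regression with 95% confidence limits.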

The species named for assay [2] is Homo sapiens. The experiment in a line: Relative activity (compared to acetylsalicylic acid) for in vitro inhibition of collagen-induced human platelet aggregation. Format: functional.
For assay [3], the system named is Rattus norvegicus. The experiment in a line: Activity relative to dihydralazine for in vitro hypotensive activity in anesthetized rats. Format: functional. The following applies: in the assay text read “in vivo” for “in vitro”. Summed up: (§2)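 Male Sprague-Dawley rats, 230-280 g, urethane-anesthetized (ip); carotid arterial pressure recorded continuously by pressure transducer. Compounds given ip at 2 mL/kg. ED20, dose lowering mean carotid pressure by 20%, from log dose–effect regression; dihydralazine as reference.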

The test system of assay [4] is Rattus norvegicus. The experiment in a line: In vitro hypotensive activity in anesthetized rats after intraperitoneal administration. Format: functional. The following applies: ip, in the assay text read “In vivo” for “In vitro”. The method, boiled down: as §2
The species named for assay [5] is Homo sapiens. The experiment in a line: In vitro inhibition of collagen-induced human platelet aggregation. Format: functional, organism-based. Summed up: as §1
Assay [6] deals with Rattus norvegicus. Description: Ex vivo inhibition of collagen-induced rat platelet aggregation after peroral administration. Format: functional. The following applies: po. The method, boiled down:
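Male Sprague-Dawley rats, 200-250 g, dosed orally, three rats per dose. Blood drawn by heart puncture under ether 1 h post-dose; platelet-rich plasma prepared by centrifugation; aggregation induced with collagen 0.02 mg/mL final, maximum rate read in Born aggregometer.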

Assay [7] can be described thus: In vitro inhibition of collagen induced aggregation of human plateles and the ratio of ED33 to EC50 was reported. Format: functional. Summed up:
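Ratio of oral ED33 (male Sprague-Dawley rats, 3 per dose, blood taken 1 h post-dose, collagen-triggered aggregation) to in vitro EC50 (human citrated platelet-rich plasma, 10 min room-temperature preincubation in 1% Me2SO, collagen 0.02 mg/mL final, regression-derived).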

For assay [8], the species on record is Rattus norvegicus. The experiment in a line: Relative activity in rats based on acetylsalicylic acid. Format: functional.

For `Nc1cccc(C2=NNC(=O)CC2)c1`, the EC50 in the assay listed under Homo sapiens [1] is more than 46.4 µg/mL; in the assay listed under Homo sapiens [5] (Homo sapiens, read-out: EC50), more than 46.4 µg/mL. Moreover, the Relative activity in the assay listed under Homo sapiens [2] is less than 11; in the assay on Rattus norvegicus [3], less than 0.34. This molecule also registered an ED20 in the assay with Rattus norvegicus [4] of more than 1 mg/kg.
Take `CC(=O)Oc1ccccc1C(=O)O` [ASPIRIN]: the Relative activity in the assay filed under Homo sapiens [2] and in the assay with Rattus norvegicus [3] was 1 each time. The ED33 in the assay on Rattus norvegicus [6] came out at 233 mg/kg. Moreover, in assay [7], the Ratio turned out to be 0.47. This molecule came in with an EC50 in the assay listed under Homo sapiens [5] of 494 µg/mL (≈ 2740 µM).
Take `Nc1ccc(C2=NNC(=O)CC2)cc1`: the EC50 in the assay filed under Homo sapiens [1] was found to be 46.4 µg/mL (≈ 245 µM); in the assay listed under Homo sapiens [5] (Homo sapiens, read-out: EC50), 14.8 µg/mL (≈ 78.2 µM). Besides, the Relative activity in the assay filed under Homo sapiens [2] amounted to 33; in the assay with Rattus norvegicus [3], 1.88. This molecule gave an ED20 with Rattus norvegicus [4] of 0.18 mg/kg.
For `O=C1CCC(c2ccc(NC(=O)CN3CCOCC3)cc2)=NN1`, in that order: approximately 46.4 µg/mL (≈ 147 µM), approximately 21.5 µg/mL (≈ 68 µM), approximately 23, less than 0.34 and more than 1 mg/kg.
For `CC(C)(CCl)C(=O)Nc1ccc(C2=NNC(=O)CC2)cc1`, in that order: 11.4 µg/mL (≈ 37 µM), 9.24 µg/mL (≈ 30 µM), 54, less than 0.34 and more than 1 mg/kg.
`CCCC(=O)Nc1ccc(C2=NNC(=O)CC2)cc1`: the 50% effective concentration (EC50) in the assay listed under Homo sapiens [1] was 1.44 µg/mL (≈ 5.55 µM); in the assay listed under Homo sapiens [5] (Homo sapiens, read-out: EC50), 1.45 µg/mL (≈ 5.59 µM). The Relative activity stood at 341 in the assay listed under Homo sapiens [2] and 0.74 with Rattus norvegicus [3]. The molecule further displayed an ED20 in the assay on Rattus norvegicus [4] of 0.46 mg/kg.
For `CCC(C)NCC(=O)Nc1ccc(C2=NNC(=O)CC2)cc1.Cl` (configuration not stated), in that order: approximately 21.5 µg/mL, approximately 21.5 µg/mL, approximately 23, less than 0.34 and more than 1 mg/kg.
As for `CC(=O)Nc1ccc(C2=NN(C)C(=O)CC2)cc1`, the concentration giving a half-maximal response (EC50) in the assay filed under Homo sapiens [1] was more than 46.4 µg/mL; in the assay listed under Homo sapiens [5] (Homo sapiens, read-out: EC50) it was more than 46.4 µg/mL. Moreover, the Relative activity in the assay filed under Homo sapiens [2] is reported as less than 11; with Rattus norvegicus [3], 0.34. In the assay on Rattus norvegicus [4], this molecule came in with an ED20 of 1 mg/kg.
In the case of `CCCNCC(=O)Nc1ccc(C2=NNC(=O)CC2)cc1.Cl`, the EC50 in the assay listed under Homo sapiens [1] is approximately 46.4 µg/mL; in the assay listed under Homo sapiens [5] (Homo sapiens, read-out: EC50), approximately 10 µg/mL. For the same molecule, the Relative activity in the assay filed under Homo sapiens [2] was approximately 49; with Rattus norvegicus [3], less than 0.34. In addition, the ED20 in the assay on Rattus norvegicus [4] was more than 1 mg/kg.
Consider `CC(Cl)C(=O)Nc1ccc(C2=NNC(=O)C(C)C2)cc1` (configuration not stated), for which the concentration giving a half-maximal response (EC50) in the assay filed under Homo sapiens [1] was 32.9 µg/mL (≈ 112 µM); in the assay listed under Homo sapiens [5] (Homo sapiens, read-out: EC50), 33.8 µg/mL (≈ 115 µM). Also, the Relative activity is 15 in the assay filed under Homo sapiens [2] and less than 0.34 in the assay with Rattus norvegicus [3]. Moreover, the ED20 in the assay with Rattus norvegicus [4] is more than 1 mg/kg.
As for `CC(Br)C(=O)Nc1ccc(C2=NNC(=O)CC2C)cc1` (configuration not stated), the EC50 in the assay listed under Homo sapiens [1] worked out at 0.26 µg/mL (≈ 0.769 µM). Further, the Relative activity in the assay on Rattus norvegicus [3] stood at 0.85; in the assay listed under Rattus norvegicus [8] it was 28.5. Also, the ED33 in the assay on Rattus norvegicus [6] stood at 8.18 mg/kg. In the assay with Rattus norvegicus [4], this molecule registered an ED20 of 0.4 mg/kg. Besides, in assay [7], the Ratio was found to be 14.1.
`C=CCNCC(=O)Nc1ccc(C2=NNC(=O)CC2)cc1.Cl`: the half-maximal effective concentration (EC50) was approximately 21.5 µg/mL in the assay filed under Homo sapiens [1] and approximately 4.64 µg/mL in the assay listed under Homo sapiens [5] (Homo sapiens, read-out: EC50). Also, the Relative activity in the assay filed under Homo sapiens [2] was approximately 107; in the assay with Rattus norvegicus [3], less than 0.34. In the assay on Rattus norvegicus [4], the ED20 was more than 1 mg/kg.
With `O=CNc1ccc(C2=NNC(=O)CC2)cc1`, the EC50 in the assay filed under Homo sapiens [1] was 3.74 µg/mL (≈ 17.2 µM); in the assay filed under Homo sapiens [5] (Homo sapiens, read-out: EC50) it was 5.27 µg/mL (≈ 24.3 µM). Also, the Relative activity worked out at 94 in the assay filed under Homo sapiens [2] and 1.06 in the assay with Rattus norvegicus [3]. This molecule registered an ED20 in the assay with Rattus norvegicus [4] of 0.32 mg/kg.
Regarding `CC(=O)Nc1ccc(C2=NNC(=O)C(C)C2)cc1` (configuration not stated), the EC50 stood at 46.4 µg/mL (≈ 189 µM) in the assay listed under Homo sapiens [1] and 46.4 µg/mL (≈ 189 µM) in the assay listed under Homo sapiens [5] (Homo sapiens, read-out: EC50). Also, the Relative activity in the assay filed under Homo sapiens [2] is listed as 11; with Rattus norvegicus [3] it was less than 0.34. The ED20 with Rattus norvegicus [4] was more than 1 mg/kg.
`CC(C)NCC(=O)Nc1ccc(C2=NNC(=O)CC2)cc1.Cl`: the EC50 in the assay listed under Homo sapiens [1] is approximately 46.4 µg/mL; in the assay filed under Homo sapiens [5] (Homo sapiens, read-out: EC50), approximately 21.5 µg/mL. Also, the Relative activity in the assay listed under Homo sapiens [2] is listed as approximately 23; in the assay on Rattus norvegicus [3] it was less than 0.34. The same molecule showed an ED20 in the assay on Rattus norvegicus [4] of more than 1 mg/kg.
`CC1CC(=O)NN=C1c1ccc(NC(=O)CCl)cc1` (configuration not stated): in the assay listed under Homo sapiens [1], the EC50 is 0.15 µg/mL (≈ 0.536 µM). Also, the Relative activity is reported as 2.25 with Rattus norvegicus [3] and 19.1 in the assay listed under Rattus norvegicus [8]. The molecule further came in with an ED33 in the assay on Rattus norvegicus [6] of 12.2 mg/kg. In addition, in the assay on Rattus norvegicus [4], the ED20 stood at 0.15 mg/kg. Also, the Ratio in assay [7] turned out to be 111.
Turning to `C[N+]1(CC(=O)Nc2ccc(C3=NNC(=O)CC3)cc2)CCCC1.[Cl-]`, the concentration for a half-maximal effect (EC50) is more than 46.4 µg/mL in the assay listed under Homo sapiens [1] and more than 46.4 µg/mL in the assay filed under Homo sapiens [5] (Homo sapiens, read-out: EC50). Moreover, the Relative activity is given as less than 11 in the assay listed under Homo sapiens [2] and less than 0.34 in the assay on Rattus norvegicus [3]. For the same molecule, the ED20 in the assay on Rattus norvegicus [4] was more than 1 mg/kg.
